From PMC6226330 (ACS Infectious Diseases, 2018)
Like-named read-outs stand apart in the source and are kept apart here. Each block holds one compound with its values, some of them ahead of it.

Key:
S. aureus (Newman) [1] = assay: Mouse S. aureus thigh infection model, PET and ex vivo biodistribution; format: in vivo
S. aureus [2] = assay: In vitro uptake of 2-[18F]F-PABA by S. aureus; format: cell-based
Outline: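 Cells were incubated with 10 kBq/mL 2-[18F]F-PABA at 37 °C with rapid agitation, with graded PABA concentrations for blocking. Cells were then pelleted, washed three times in PBS, and gamma-counted. At least six replicates were run per point. Data were expressed as percentage or normalized to total protein (Bradford).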

S. aureus [3] = assay: Compartment PK model of dynamic 2-[18F]F-PABA PET data; format: in vivo, rat; settings: after 2 h, simulation with compartment PK model
Outline: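 Dynamic PET data came from blood and the infected right triceps of S. aureus-infected rats. Specific and nonspecific activities at the sites were then simulated.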

MSSA and MRSA = format: in vivo, rat
Outline: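 Female Sprague-Dawley rats (10 weeks) received 50 μL S. aureus Newman (MSSA) in the right triceps and MRSA ATCC BAA1762 in the left triceps, each at 8 log10 CFU. Oxacillin began 2–4 h after infection: 4 subcutaneous 200 mg/kg doses over 20 h. Tracer was 22.2–44.4 MBq in saline by tail-vein catheter under anesthesia. PET/CT was done 2–4 h after the last dose.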

J774 murine macrophages = assay: In vitro uptake of 2-[18F]F-PABA by mammalian cells; format: cell-based
Outline: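 J774.1 murine macrophages were cultured in RPMI GlutaMAX with 10% heat-inactivated FBS at 37 °C, 5% CO2. Tracer accumulation was gamma-counted in parallel with bacterial strains. At least six replicates were run. Values were expressed as percentage or normalized to total protein (Bradford).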

S. aureus (Newman) [4] = assay: Rat triceps infection versus sterile inflammation model, PET/CT and ex vivo; format: in vivo; settings: for infected triceps to inflamed triceps ratio: PET; for PET signal at infection site versus sterile inflammation: [18F]FDG PET, 60–80 min postinjection, P = 0.2, n = 4
Outline: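 Rats received live S. aureus Newman (50 μL) in the right triceps and heat-killed bacteria in BHI (50 μL) in the left. After 20–24 h, tracer was given IV and dynamic PET/CT run up to 120 min. Uptake was %ID/cc, with blood taken from the left ventricle (n = 7, mean ± SEM). Ex vivo gamma counting gave %ID/g (n = 6). Groups were compared by two-tailed Mann-Whitney U test.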

S. aureus [5] = format: in vivo, rat; settings: tracer containing 2 mg 19F-PABA, two hours after injection, ex vivo
Outline: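 Rats carried live S. aureus Newman in the right triceps and heat-killed bacteria in BHI in the left triceps (sterile inflammation). They received 29.6–37 MBq tracer spiked with 2 mg 19F-PABA via the tail vein. At 2 h animals were sacrificed. Organ radioactivity was gamma-counted and bacterial load determined by plating and CFU enumeration.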

MRSA = assay: Bacterial burden ex vivo; format: in vivo, rat; settings: four doses of 200 mg/kg subcutaneously over 20 h; untreated 9.0 ± 0.2
MSSA = assay: Bacterial burden ex vivo; format: in vivo, rat; settings: four doses of 200 mg/kg subcutaneously over 20 h; untreated 8.4 ± 0.1
[6] = group not treated with oxacillin
[7] = oxacillin-treated, four doses of 200 mg/kg

share of total activity at site of infection from specific accumulation (S. aureus [3]): ~60%
PET signal in left triceps (MRSA infection) (MSSA and MRSA; [6]): 0.096 ± 0.039 %ID/cc
PET signal in right triceps (MSSA infection) (MSSA and MRSA; [6]): 0.087 ± 0.041 %ID/cc
PET signal in left triceps (MRSA infection) (MSSA and MRSA; [7]): 0.079 ± 0.036 %ID/cc
PET signal in right triceps (MSSA infection) (MSSA and MRSA; [7]): 0.025 ± 0.015 %ID/cc
infected triceps to inflamed triceps ratio (S. aureus (Newman) [4]; 60 min): 5.52
infected triceps to inflamed triceps ratio (S. aureus (Newman) [4]; 120 min): 7.95
infected triceps to inflamed triceps ratio (S. aureus (Newman) [4]; after 10 min): ~2 fold
signal in infected triceps compared to inflamed muscle (S. aureus (Newman) [4]; post-mortem ex vivo analysis, %ID/g): 4.30 ± 0.82
ratio of 2-[18F]F-PABA in infected triceps compared to inflamed muscle (S. aureus [5]): 9.38 ± 2.43
SMILES: Nc1ccc(C(=O)O)c([18F])c1 [2-[^18F]F-PABA, 2-[^18F]fluoro-p-aminobenzoic acid]
tracer level in infected versus uninfected thighs (S. aureus (Newman) [1]; mouse thigh infection): significantly higher levels of tracer were found in the infected thighs than in uninfected thighs
elimination (S. aureus (Newman) [1]; mouse, PET and ex vivo tissue analysis): rapidly eliminated mainly through renal clearance
accumulation in viable versus heat-killed bacteria (S. aureus [2]; S. aureus ATCC 29213): rapidly accumulated in viable cells but not in heat-killed bacteria
accumulation in clinical strains (S. aureus [2]; four MSSA and six MRSA clinical strains): accumulates in all the clinical strains tested
accumulation in mammalian cells (J774 murine macrophages): not in mammalian cells

PET signal at infection site versus sterile inflammation (S. aureus (Newman) [4]): not significantly different
PET signal at infection site versus sterile inflammation (S. aureus (Newman) [4]; listed as [^18F]F-FDG): no difference
SMILES: OC[C@H]1OC(O)[C@H]([18F])[C@@H](O)[C@@H]1O (stereo partly shown) [[^18F]FDG, [^18F]fluorodeoxyglucose, reference compound]

SMILES: Cc1onc(-c2ccccc2)c1C(=O)N[C@@H]1C(=O)N2[C@@H]1SC(C)(C)[C@@H]2C(=O)O [oxacillin]
bacterial burden in left triceps (MRSA infection) (MRSA): 8.2 ± 0.3 log10 CFU/g
bacterial burden in right triceps (MSSA infection) (MSSA): 6.4 ± 0.4 log10 CFU/g
